Molecules are shown by their SMILES. Values after ≈ are worked out from the molar mass of the structure shown. Active and inactive are the calls of the source. No cut-off for these calls is given here. Where only a bound is given, the exact number is not on record here.

Series [1] concerns SK-OV-3. Description: Cytotoxicity against human SK-OV3 cells by neutral red assay up to 25 ug/mL. The class given is functional, cell-based. The procedure, abridged: (§1)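 Cells were seeded at 25,000 per well and incubated 24 h. Test samples were added at a range of concentrations, followed by a further 48 h incubation. Viable cells were quantified by Neutral Red uptake, and IC50 was read from dose curves of percent growth versus concentration.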

The test system of series [2] is SK-MEL. Description: Cytotoxicity against human SKMEL cells by neutral red assay up to 25 ug/mL. The class given is functional, cell-based. Summed up: as §1
Series [3] deals with BT-549. The series can be described thus: Cytotoxicity against human BT549 cells by neutral red assay up to 25 ug/mL. The series is classed as functional, cell-based. The procedure, abridged: as §1
Series [4] relates to Leishmania donovani. The series can be described thus: Antileishmanial activity against Leishmania donovani promastigotes after 48 hrs by Alamar blue assay. The class given is functional, organism-based. The procedure, abridged:
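L. donovani promastigotes were grown in RPMI 1640 with 10% fetal calf serum at 26 C. A 3-day-old culture was diluted to 5 × 10^5 promastigotes/mL, and drug dilutions were made directly in the cell suspension. After 48 h at 26 C, growth was read by Alamar Blue fluorescence (ex 544/em 590 nm). IC50 and IC90 came from percent growth versus concentration curves.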
Background: The colour change of resazurin is a common sign of viable cells or microbes.

In series [5] the test system is Vero. The series can be described thus: Cytotoxicity against african green monkey Vero cells by neutral red assay up to 25 ug/mL. The series is classed as cell-based. The settings on record: chlorocebus sabaeus. Summed up:
as §1

The nature of series [6]: Cytotoxicity against pig LLC-PK11 cells by neutral red assay up to 25 ug/mL. The series is classed as cell-based, Sus scrofa. Summed up:
as §1

Series [7] concerns KB. Description: Cytotoxicity against human KB cells by neutral red assay up to 25 ug/mL. The series is classed as functional, cell-based. Summed up:
as §1

Series [8] relates to Candida albicans. Description: Antifungal activity against Candida albicans. The class given is functional, organism-based. The procedure, abridged: (§2)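 Modified NCCLS broth microdilution. Samples in DMSO were serially diluted in 0.9% saline and tested in duplicate. Inocula were matched to the 0.5 McFarland standard by absorbance at 630 nm, then diluted in broth. Growth, solvent and media controls were included. Plates were read at 630 nm before and after incubation, and IC50 was taken from percent growth versus concentration.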

Series [9] relates to Cryptococcus neoformans. Description: Antifungal activity against Cryptococcus neoformans. The class given is functional, organism-based. The procedure, abridged:
as §2

The subject of series [10] is Aspergillus fumigatus. The series can be described thus: Antifungal activity against Aspergillus fumigatus. The class given is functional, organism-based. Summed up: as §2
The subject of series [11] is Staphylococcus aureus. Description: Antibacterial activity against methicillin-resistant Staphylococcus aureus. The class given is functional, organism-based. The procedure, abridged:
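Modified NCCLS broth microdilution. Samples in DMSO serially diluted in 0.9% saline, tested in duplicate. Inoculum set against 0.5 McFarland standard by absorbance at 630 nm, then diluted in broth. Growth, solvent and media controls included. Plates read at 630 nm before and after incubation. IC50 from percent growth vs concentration; MIC = lowest concentration with no detectable growth.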

Series [12] relates to BT-549. Description: Cytotoxicity against human BT549 cells by neutral red assay. The series is classed as functional, cell-based. Summed up:
as §1

The subject of series [13] is Vero. Description: Cytotoxicity against african green monkey Vero cells by neutral red assay. The class given is cell-based. Conditions: chlorocebus sabaeus. The procedure, abridged:
as §1

Series [14] deals with SK-MEL. The series can be described thus: Cytotoxicity against human SKMEL cells by neutral red assay. The series is classed as functional, cell-based. The procedure, abridged: as §1
The test system of series [15] is SK-OV-3. Description: Cytotoxicity against human SK-OV3 cells by neutral red assay. The series is classed as functional, cell-based. The procedure, abridged:
as §1

Series [16] in a line: Cytotoxicity against pig LLC-PK11 cells by neutral red assay. The settings on record: Sus scrofa. The class given is cell-based. Summed up:
as §1

The subject of series [17] is KB. Description: Cytotoxicity against human KB cells by neutral red assay. The series is classed as functional, cell-based. The procedure, abridged: as §1

`CC(C)CC(=O)c1c(O)c2c(c(C(=O)CC(C)C)c1O)O[C@@]1(C)[C@@H](C2)C[C@H]2C[C@@H]1C2(C)C`: the result in series [1], in [2], in series [3], in [4], in [7] and in [8] was inactive. The result in [9] and in [10] was inactive. Also, the Activity result in [5] and in series [6] was “Not Active” each time.

With `CC1(C)[C@H]2C[C@@H]3Cc4c(O)c(C=O)c(O)c(C=O)c4O[C@]3(CCO)[C@@H]1C2`, the outcome in series [1], in [2], in series [3], in [7], in [8] and in [9] was inactive. Moreover, the result in series [10] was inactive. The molecule further came in with an IC50 in [4] of 22 µg/mL (≈ 61 µM). Besides, the Activity result in series [5] and in series [6] was “Not Active” throughout.

Regarding `O=C(O)c1cn(C2CC2)c2cc(N3CCNCC3)c(F)cc2c1=O` [CIPROFLOXACIN], the MIC in series [11] stood at 0.25 µg/mL (≈ 0.754 µM).

As for `CC(C)CC(=O)c1c(O)c2c(c(C(=O)CC(C)C)c1O)O[C@]1(CC2)CC[C@@H]2C[C@H]1C2(C)C`, the outcome in series [1], in series [2], in series [3], in series [4], in series [7] and in series [8] was inactive. The outcome in [9] and in series [10] was inactive. Also, the Activity result in series [5] and in series [6] was “Not Active” in each case.

`CC(C)CC(=O)c1c(O)c2c(c(C(=O)CC(C)C)c1O)O[C@@]1(CC2)[C@H]2CC[C@H](C2)C1(C)C`: the outcome in [1], in [2], in [3], in [4], in series [7] and in series [8] was inactive. The result in series [9] and in series [10] was inactive. The Activity entry in series [5] and in series [6] was “Not Active” each time.

Take `CC(C)CC(=O)c1c(O)c(C=O)c2c(c1O)C[C@H]1C[C@H]3C[C@H](C3(C)C)[C@@]1(CO)O2`: the IC50 amounted to 23 µg/mL (≈ 57.1 µM) in series [12], 18 µg/mL (≈ 44.7 µM) in series [4] and 2.5 µg/mL (≈ 6.21 µM) in series [11]. The result in series [1], in [2], in series [7], in series [8], in series [9] and in [10] was inactive. The IC90 in series [4] was found to be 39 µg/mL (≈ 96.9 µM). The Activity result in series [5] and in series [6] was “Not Active” in each case.

For the molecule `CC(C)CC(=O)c1c(O)c2c(c(C(=O)CC(C)C)c1O)O[C@]1(C)C[C@@H]3[C@H](C[C@@H]1C2)C3(C)C`, the result in series [1], in [2], in series [3], in series [4], in [7] and in [8] was inactive. Besides, the outcome in [9] and in series [10] was inactive. The Activity entry in series [5] and in [6] was “Not Active” throughout.

For `CC(C)CC(=O)c1c(O)c2c(c(C(=O)CC(C)C)c1O)O[C@@]1(CO)[C@@H](C2)C[C@H]2C[C@@H]1C2(C)C`, the values for the IC50 in [12], in [4] and in [13] were 25 µg/mL (≈ 54.5 µM), 24 µg/mL (≈ 52.3 µM) and greater than 25 µg/mL, respectively. In addition, the result in series [1], in series [2], in [7], in [8], in [9] and in series [10] was inactive. Further, the Activity entry in series [6] was “Not Active”.

Take `CC1(C)[C@H]2C[C@@H]3Cc4c(O)c(C=O)c(O)c(C=O)c4O[C@]3(CO)[C@@H]1C2`: the IC50 in [14] and in series [12] was 25 µg/mL (≈ 72.2 µM) in each case. Further, the outcome in [1], in [4], in series [8], in series [9] and in [10] was inactive. The Activity entry in [5] and in [6] was “Not Active” each time.

The molecule `CC(C)CC(=O)c1c(O)c2c(c(C(=O)CC(C)C)c1O)O[C@@]1(CCO)[C@@H](C2)C[C@H]2C[C@@H]1C2(C)C` returned a half-maximal inhibitory concentration (IC50) in [12] greater than 25 µg/mL. For the same molecule, the result in series [1], in series [2], in series [4], in series [7], in [8] and in series [9] was inactive. Further, in [10], the outcome was inactive. Moreover, the Activity result in [5] and in [6] was “Not Active” each time.

In series [4], `C[C@@H]1[C@H](O)[C@@H](C)/C=C/C=C/C=C/C=C/C=C/C=C/C=C/[C@H](O[C@@H]2O[C@H](C)[C@@H](O)[C@H](N)[C@@H]2O)C[C@@H]2O[C@](O)(C[C@@H](O)C[C@@H](O)[C@H](O)CC[C@@H](O)C[C@@H](O)CC(=O)O[C@H]1C)C[C@H](O)[C@H]2C(=O)O` [AMPHOTERICIN B] gave an IC50 of 0.19 µg/mL (≈ 0.206 µM) and an IC90 of 0.36 µg/mL (≈ 0.39 µM).

As to `CC(C)CC(=O)c1c(O)c(C=O)c2c(c1O)C[C@H]1CC[C@H]3[C@H](C3(C)C)[C@@]1(C)O2`, the IC50 is greater than 25 µg/mL in series [15], greater than 25 µg/mL in [12], 2.4 µg/mL (≈ 6.21 µM) in series [4] and greater than 25 µg/mL in series [16]. Also, the outcome in series [2], in series [7], in series [8], in series [9] and in series [10] was inactive. The molecule further gave an IC90 in series [4] of 8 µg/mL (≈ 20.7 µM). Also, in [5], the Activity entry is given as “Not Active”.

In [4], `N=C(N)c1ccc(OCCCCCOc2ccc(C(=N)N)cc2)cc1` [PENTAMIDINE] had an IC50 of 1.2 µg/mL (≈ 3.52 µM) and an IC90 of 6 µg/mL (≈ 17.6 µM).

For the molecule `CC(C)CC(=O)c1c(O)c(C=O)c(O)c2c1O[C@@]1(CO)[C@@H](C2)C[C@H]2C[C@@H]1C2(C)C`, the values for the IC50 in [12], in series [4] and in series [11] were 22.5 µg/mL (≈ 55.9 µM), 30 µg/mL (≈ 74.5 µM) and 10 µg/mL (≈ 24.8 µM), respectively. Besides, the result in series [1], in series [2], in series [7], in series [8], in series [9] and in series [10] was inactive. Besides, the Activity entry in [5] and in series [6] was “Not Active” throughout.

In the case of `CC(C)CC(=O)c1c(O)c(C=O)c2c(c1O)C[C@H]1C[C@H]3C[C@H](C3(C)C)[C@@]1(C)O2` [EUGLOBAL G2], in [4], the IC50 was determined as 3.6 µg/mL (≈ 9.31 µM).

Take `CC1(C)[C@H]2[C@@H]1CC[C@@H]1Cc3c(O)c(C=O)c(O)c(C=O)c3O[C@@]12C`: the values for the IC50 in series [12], in series [17] and in series [4] were greater than 25 µg/mL, 20 µg/mL (≈ 60.5 µM) and 20 µg/mL (≈ 60.5 µM), respectively. The result in series [1], in series [2], in [8], in series [9] and in series [10] was inactive. In addition, the 90% effect level in series [4] (IC90) was put at 40 µg/mL (≈ 121 µM). Moreover, the Activity result in series [5] and in series [6] was “Not Active” throughout.

As for `CC(C)CC(=O)c1c(O)c2c(c(C(=O)CC(C)C)c1O)O[C@@]1(C)[C@H](CC[C@H]3[C@@H]1C3(C)C)C2`, the result in series [1], in [2], in series [3], in series [4], in [7] and in series [8] was inactive. In addition, the outcome in [9] and in series [10] was inactive. For the same molecule, the Activity result in series [5] and in [6] was “Not Active” each time.

A word on the IC50: it is the concentration at which inhibition is half-maximal. One may read the MIC as the least concentration at which growth counts as inhibited. What is called IC90 is the concentration needed for an effect of 90%.

These data come from ChEMBL document CHEMBL1143930, “S-Euglobals: biomimetic synthesis, antileishmanial, antimalarial, and antimicrobial activities” (Bioorg Med Chem, 2008).
